Results from different studies.
Target: Mu-type opioid receptor (OPRM1, Homo sapiens, UniProt P35372)
Effect on: ligand displacement

| Structure (SMILES) | test | setting | inhibition |
| --- | --- | --- | --- |
| Ic1cccc2cnccc12 | radioligand | 10 µM | -4% |
| O=C1N=C(N2CCCCN2)S/C1=C\c1ccc(F)cc1O | radioligand | 10 µM | < 10% |
| CCCNc1nc2ccccc2n1Cc1ccc(Cl)cc1 | – | 10 µM | 12.4% |
| O=C(c1ccc(Cl)cc1)N(Cc1ccccc1)C1CCCCC1 | – | 10 µM | 10.9% |
| CN1CCN(CCCOc2ccc(=O)n(-c3ccc(Cl)c(Cl)c3)n2)CC1 | – | 1 µM | 17.2% |
| CCN(Cc1ccccc1C(F)(F)F)C(=O)C1CCN(S(=O)(=O)c2ccc3[nH]ncc3c2)CC1 | radioligand | 10 µM | 5% |
| N#Cc1cc(Cn2c(N3CCCC3)nc3ccccc32)ccc1F | – | 10 µM | -6.78% |
| O=C(Nc1ccc(S(=O)(=O)N2CCC(Cl)CC2)cc1)c1ccc([N+](=O)[O-])o1 | radioligand | 10 µM | 1% |
| COc1ccc(-n2nc(OCCCN3CCCCC3)ccc2=O)cc1 | – | 1 µM | 45.8% |
| COc1cc(NC(C)=O)c(Cl)cc1C(=O)Nc1nccs1 | – | 10 µM | -5.3% |
| CCN(CC)c1ccc(C2Nc3ccc(C(=O)c4ccccc4)cc3NC3=C2C(=O)CC(C)(C)C3)cc1 (centres unmarked) | radioligand | 10 µM | 9% |
